Source: paper PMC9066187 (RSC Advances, 2019)
Where two headings read alike, the source gives them in different places.

What was measured:
[1] = system: mixture of tyrosine kinases extracted from HT-29 cell line; assay type: biochemical, human; conditions: 10 μM
purified Src kinase = purified Src kinase (Homo sapiens, UniProt P12931); assay: biochemical; conditions: for inhibition at 10 µM: read-out: Src kinase inhibition
HCT-116 cells [2] = assay: Annexin V-FITC/PI apoptosis/necrosis assessment, HCT-116; assay type: cell-based, human; conditions: 10 μM, 48 h, versus control
Procedure, shortened: (§1)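 Human colorectal cancer cells were exposed to 10 μM test compound for 48 h, then stained with annexin V-FITC/PI and analysed by flow cytometry to separate apoptotic from necrotic cells. Each population is expressed as a percentage of total events and compared with untreated control. Values are mean ± SD, n = 3.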

HT-29 cells [3] = assay: cells; conditions: Homo sapiens, HT-29, 72 h; for viability at 10 µM: read-out: viability drop compared to control cells
[4] = system: LS-174T colorectal cancer cells; assay: cells; conditions: Homo sapiens, LS174T, 72 h, read-out: viability drop compared to control cells
HCT-116 cells [5] = assay: cells; conditions: Homo sapiens, HCT-116, 72 h; for viability at 10 µM: read-out: viability drop compared to control cells; for IC50: 72 h
HCT-116 cells [6] = conditions: 72 h; for viability drop compared to control cells: 100 μM
HT-29 cells [7] = conditions: 72 h; for viability drop compared to control cells: 100 μM
[8] = system: LS-174T colorectal cancer cells; conditions: 100 μM; 72 h
HT-29 cells [9] = assay: Cell cycle distribution by DNA cytometry, HT-29; assay type: cell-based, human; conditions: 10 μM, 48 h; for cell population in G2/M-phase: control 19.3 ± 1.6%; for cells in S-phase: control 27.3 ± 0.6%; for cell population in G0/G1-phase: control 53.4 ± 2.7%
HT-29 cells [10] = assay: Cyto-ID autophagy assessment, HT-29; assay type: cell-based, human; conditions: for inhibition at 10 µM: Homo sapiens, HT-29, 48 h, read-out: inhibition of autophagy
HCT-116 cells [11] = assay: Cell cycle distribution by DNA cytometry, HCT-116; assay type: cell-based, human; conditions: 10 μM, 48 h
HT-29 cells [12] = assay: Annexin V-FITC/PI apoptosis/necrosis assessment, HT-29; assay type: cell-based, human; conditions: 10 μM, 48 h, versus control
Procedure, shortened: as §1

HCT-116 cells [13] = assay: Cyto-ID autophagy assessment, HCT-116; assay type: cell-based, human; conditions: 10 μM, 48 h

Sequence of purified Src kinase (P12931 whole entry, looked up): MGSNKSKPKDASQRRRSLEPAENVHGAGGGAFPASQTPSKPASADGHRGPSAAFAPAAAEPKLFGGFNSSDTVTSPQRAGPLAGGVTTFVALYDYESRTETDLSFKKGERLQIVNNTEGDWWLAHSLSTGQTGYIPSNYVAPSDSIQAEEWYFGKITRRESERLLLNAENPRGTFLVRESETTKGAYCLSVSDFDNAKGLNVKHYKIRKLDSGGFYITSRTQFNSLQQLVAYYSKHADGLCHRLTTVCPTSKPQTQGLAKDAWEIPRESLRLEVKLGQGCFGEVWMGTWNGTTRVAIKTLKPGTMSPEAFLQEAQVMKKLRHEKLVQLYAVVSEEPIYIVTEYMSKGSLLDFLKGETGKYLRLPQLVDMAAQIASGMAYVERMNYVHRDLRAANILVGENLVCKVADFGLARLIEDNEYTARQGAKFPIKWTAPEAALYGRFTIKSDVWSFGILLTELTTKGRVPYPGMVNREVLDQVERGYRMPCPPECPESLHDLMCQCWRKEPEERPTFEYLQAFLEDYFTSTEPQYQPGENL

COc1cc(C)cc(-c2nc(Nc3cc(C(F)(F)F)cc(C(F)(F)F)c3)ncc2-c2ccnc(Cl)c2)c1 [Compound 7]
multi-kinase inhibitory effect [1]: 37.4 ± 3.7% | Src kinase inhibitory activity in words (dose-response) (purified Src kinase): moderate inhibitory activity | inhibition at 10 µM (purified Src kinase): 42.3 ± 10.3% | increase of necrotic cell population (HCT-116 cells [2]): 3.4 folds | IC50 (HT-29 cells [3]): 9.4 ± 0.5 µM | viability at 10 µM (HT-29 cells [3]): > 50% | viability at 100 µM [4]: > 50%

COc1cc(C)cc(-c2nc(Nc3cc(C(F)(F)F)cc(C(F)(F)F)c3)ncc2-c2ccnc(-c3ccc(C#N)cc3)c2)c1 [Compound 8f]
viability at 10 µM (HCT-116 cells [5]): > 50% | viability at 10 µM (HT-29 cells [3]): > 50% | viability at 10 µM [4]: > 50% | viability at 100 µM [4]: > 50%

COc1cc(C)cc(-c2nc(Nc3cc(C(F)(F)F)cc(C(F)(F)F)c3)ncc2-c2ccnc(-c3ccc(N(C)C)cc3)c2)c1 [Compound 8g]
multi-kinase inhibitory effect [1]: 33.1 ± 0.4% | inhibition at 10 µM (purified Src kinase): 28.5 ± 1.2% | viability at 10 µM (HCT-116 cells [5]): 30 to 45% | viability at 10 µM (HT-29 cells [3]): > 50% | viability at 100 µM [4]: > 50%

COc1cc(C)cc(-c2nc(Nc3cc(C(F)(F)F)cc(C(F)(F)F)c3)ncc2-c2ccnc(-c3cccc(C(C)=O)c3)c2)c1 [Compound 8c]
viability at 10 µM (HT-29 cells [3]): 35 to 45%

COc1cc(C)cc(-c2nc(Nc3cc(C(F)(F)F)cc(C(F)(F)F)c3)ncc2-c2ccnc(-c3ccc(N(c4ccccc4)c4ccccc4)cc3)c2)c1 [Compound 8h]
viability drop compared to control cells (HCT-116 cells [6]): failed to show any considerable antiproliferative/cytotoxic effects | viability drop compared to control cells (HT-29 cells [7]): failed to show any considerable antiproliferative/cytotoxic effects | viability drop compared to control cells [8]: failed to show any considerable antiproliferative/cytotoxic effects

Cc1cc(O)cc(-c2nc(Nc3cc(C(F)(F)F)cc(C(F)(F)F)c3)ncc2-c2ccnc(-c3ccc(N(c4ccccc4)c4ccccc4)cc3)c2)c1 [Compound 10h]
viability drop compared to control cells (HCT-116 cells [6]): failed to show any considerable antiproliferative/cytotoxic effects | viability drop compared to control cells (HT-29 cells [7]): failed to show any considerable antiproliferative/cytotoxic effects | viability drop compared to control cells [8]: failed to show any considerable antiproliferative/cytotoxic effects

Cc1cc(O)cc(-c2nc(Nc3cc(C(F)(F)F)cc(C(F)(F)F)c3)ncc2-c2ccnc(-c3ccccc3)c2)c1 [Compound 10a]
multi-kinase inhibitory effect [1]: 24.7 ± 4.6% | Src kinase inhibitory activity in words (dose-response) (purified Src kinase): completely inactive | cell population in G2/M-phase (HT-29 cells [9]): 24.8 ± 0.4% | cells in S-phase (HT-29 cells [9]): 29.8 ± 0.6% | cell population in G0/G1-phase (HT-29 cells [9]): 45.4 ± 0.6% | increase of apoptotic cell population (HCT-116 cells [2]): 7.5 folds | increase of necrotic cell population (HCT-116 cells [2]): 4.0 folds | inhibition at 10 µM (HT-29 cells [10]): 24% | IC50 (HCT-116 cells [5]): 10.3 ± 0.6 µM | viability at 10 µM (HCT-116 cells [5]): 30 to 45% | IC50 (HT-29 cells [3]): 9.9 ± 0.3 µM | viability at 10 µM (HT-29 cells [3]): > 50%

Cc1cc(O)cc(-c2nc(Nc3cc(C(F)(F)F)cc(C(F)(F)F)c3)ncc2-c2ccnc(-c3ccc(Oc4ccccc4)cc3)c2)c1 [Compound 10j]
multi-kinase inhibitory effect [1]: 30.2 ± 0.4% | viability at 10 µM (HCT-116 cells [5]): 30 to 45% | viability at 10 µM (HT-29 cells [3]): 35 to 45% | viability at 10 µM [4]: > 50% | viability at 100 µM [4]: > 50%

CC(=O)c1ccc(-c2cc(-c3cnc(Nc4cc(C(F)(F)F)cc(C(F)(F)F)c4)nc3-c3cc(C)cc(O)c3)ccn2)cc1 [Compound 10d]
viability at 10 µM (HT-29 cells [3]): 35 to 45% | viability at 10 µM [4]: > 50% | viability at 100 µM [4]: > 50%

COc1cc(C)cc(-c2nc(Nc3cc(C(F)(F)F)cc(C(F)(F)F)c3)ncc2-c2ccnc(-c3ccc(Oc4ccccc4)cc3)c2)c1 [Compound 8j]
multi-kinase inhibitory effect [1]: 26 ± 0.5% | Src kinase selectivity index (purified Src kinase): 2.1 | inhibition at 10 µM (purified Src kinase): 54.9 ± 1.6%

COc1cc(C)cc(-c2nc(Nc3cc(C(F)(F)F)cc(C(F)(F)F)c3)ncc2-c2ccnc(-c3cccnc3)c2)c1 [Compound 8b]
multi-kinase inhibitory effect [1]: 26.6 ± 2.4% | EC50 (purified Src kinase): 1.3 ± 0.3 µM | Src kinase selectivity index (purified Src kinase): 2.9 | inhibition at 10 µM (purified Src kinase): 77.8 ± 1.3% | cells in S-phase (HCT-116 cells [11]; control 36.4 ± 4.1%): 22.8 ± 2.3% | cells in G0/G1-phase (HCT-116 cells [11]; control 39.5 ± 4.6%): 50.2 ± 1.0% | cells in S-phase (HT-29 cells [9]): 21.0 ± 0.9% | cell population in G0/G1-phase (HT-29 cells [9]): 58.8 ± 1.8% | increase of apoptotic cell population (HCT-116 cells [2]): 3.8 folds | increase of necrotic cell population (HCT-116 cells [2]): 2.9 folds | increase of apoptotic cell population (HT-29 cells [12]): 2.5 folds | autophagic signal higher than control cells (HCT-116 cells [13]): 54% | inhibition at 10 µM (HT-29 cells [10]): 21% | IC50 (HCT-116 cells [6]): 32.4 ± 2.8 µM | R (resistance fraction) (HCT-116 cells [6]): 3.7 ± 0.9% | IC50 (HCT-116 cells [5]): > 25 µM | viability at 10 µM (HCT-116 cells [5]): 30 to 45% | IC50 (HT-29 cells [3]): 11.3 ± 0.5 µM | viability at 10 µM (HT-29 cells [3]): 35 to 45%

Cc1cc(O)cc(-c2nc(Nc3cc(C(F)(F)F)cc(C(F)(F)F)c3)ncc2-c2ccnc(-c3ccc(C#N)cc3)c2)c1 [Compound 10f]
multi-kinase inhibitory effect [1]: 23.9 ± 7.4% | Src kinase inhibitory activity in words (dose-response) (purified Src kinase): completely inactive | increase of apoptotic cell population (HCT-116 cells [2]): 15.2 folds | increase of necrotic cell population (HCT-116 cells [2]): 3.7 folds | increase of apoptotic cell population (HT-29 cells [12]): 1.7 folds | autophagic signal higher than control cells (HCT-116 cells [13]): 99% | IC50 (HCT-116 cells [5]): 9.2 ± 0.8 µM | viability at 10 µM (HCT-116 cells [5]): 30 to 45% | IC50 (HT-29 cells [3]): 7.2 ± 1.1 µM

CC(=O)c1cccc(-c2cc(-c3cnc(Nc4cc(C(F)(F)F)cc(C(F)(F)F)c4)nc3-c3cc(C)cc(O)c3)ccn2)c1 [Compound 10c]
viability at 10 µM (HCT-116 cells [5]): 30 to 45% | viability at 10 µM (HT-29 cells [3]): 35 to 45% | viability at 10 µM [4]: > 50% | viability at 100 µM [4]: > 50%

COc1cc(C)cc(-c2nc(Nc3cc(C(F)(F)F)cc(C(F)(F)F)c3)ncc2-c2ccnc(-c3ccccc3)c2)c1 [Compound 8a]
multi-kinase inhibitory effect [1]: 23 ± 0.4% | Src kinase selectivity index (purified Src kinase): 2.4 | inhibition at 10 µM (purified Src kinase): 54 ± 0.6%

Cc1cc(O)cc(-c2nc(Nc3cc(C(F)(F)F)cc(C(F)(F)F)c3)ncc2-c2ccnc(-c3ccc(N(C)C)cc3)c2)c1 [Compound 10g]
multi-kinase inhibitory effect [1]: 39 ± 0.4% | EC50 (purified Src kinase): 3.7 ± 0.7 µM | inhibition at 10 µM (purified Src kinase): 51.3 ± 9.8% | R (resistance fraction) (HCT-116 cells [6]): 41.6 ± 3.2% | R (resistance fraction) (HT-29 cells [7]): 12.9 ± 3.9% | IC50 (HCT-116 cells [5]): 9.4 ± 0.9 µM | viability at 10 µM (HCT-116 cells [5]): 30 to 45% | IC50 (HT-29 cells [3]): 24.2 ± 2.1 µM | viability at 100 µM [4]: > 50%

CCN(CC)CCCC(C)Nc1ccnc2cc(Cl)ccc12 (stereo not drawn) [chloroquine, reference compound]
autophagic signal higher than control cells (HCT-116 cells [13]): 65% | effect on autophagy in words (HT-29 cells [10]; HT-29, 10 μM, 48 h, Cyto-ID): induced autophagy

Cc1cc(O)cc(-c2nc(Nc3cc(C(F)(F)F)cc(C(F)(F)F)c3)ncc2-c2ccnc(-c3cccnc3)c2)c1 [Compound 10b]
Src kinase inhibitory activity in words (dose-response) (purified Src kinase): completely inactive | cell population in G2/M-phase (HT-29 cells [9]): 25.1 ± 0.6% | cells in S-phase (HT-29 cells [9]): 23.0 ± 0.5% | increase of apoptotic cell population (HCT-116 cells [2]): 4.7 folds | increase of necrotic cell population (HCT-116 cells [2]): 2.4 folds | increase of apoptotic cell population (HT-29 cells [12]): 2.3 folds | autophagic signal higher than control cells (HCT-116 cells [13]): 30% | IC50 (HCT-116 cells [6]): 25.9 ± 1.3 µM | R (resistance fraction) (HCT-116 cells [6]): <1% | IC50 (HCT-116 cells [5]): > 25 µM | viability at 10 µM (HCT-116 cells [5]): 30 to 45% | IC50 (HT-29 cells [3]): 6.4 ± 0.5 µM | viability at 10 µM (HT-29 cells [3]): > 50%
